PGC1a acetyl inh: lowers PGC1a acetylation signal in U2OS cells; inhibition, % at 15.6 µM; AlphaScreen anti-acetyl-lysine; with virally co-expressed GCN5 acetyltransferase; 0.17% of 350,000 active; AID 651687;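 active = every replicate shows inhibition of at least 40%; inconclusive = mean inhibition at least 40% but some replicate below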;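 also: 0% = neutral control wells and 100% = positive control wells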
FN deposit inh: fibronectin deposition inhibition | AH1F fibroblasts, Alexa488-fibronectin deposition fluorescence, overnight | inhibition, % at 12.6 µM | 0.086% of 350,000 active | AID 743247;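 active = mean inhibition across replicates of 30% or more, regardless of how many single replicates reach that level; inconclusive = mean under 30% yet at least half of replicates reach 30%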;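 also: positive control wells lacked labelled fibronectin entirely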
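Schedule: 1 h cell adhesion before compound, then overnight fibronectin incubation; test system: AH1F fibroblast monolayer depositing Alexa488-labelled fibronectin into matrix; quantity: 10000 AH1F cells per well; probe or stimulus: fluorescent fibronectin at 24 nM final; signal: fluorescence, ex 485 nm, em 525 nm; evaluation: percent inhibition as loss of matrix-bound fibronectin fluorescence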
Ecoli rRNA inh: inhibitors of bacterial rRNA selective over humanized ribosomes | E. coli WT GFP vs humanized-ribosome RFP mutants, fluorescence, 24 h; hits give low values; DMSO median 0, no signal -100 | GFP signal change (wild-type ribosome), % (concentration not given with the values) | 1.6% of 350,000 active | AID 720706;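 active = significant combined selectivity score with lowered wild-type GFP, culture density cut under 30%, mutant RFP and density less affected; inactive = any of these conditions unmet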
PglD DTNB: inhibitors of Campylobacter jejuni PglD acetyltransferase. 0.098% of 360,000 active. inhibition, % at 12.5 µM. purified PglD enzyme, DTNB colorimetric CoA detection. AID 602405; in the data active = inhibition above about 16%, passing the limit was not always enough; inconclusive = no clear call, values can overlap the other calls
HIV Env fusion: blocks HIV Env-driven cell-cell fusion; HeLa-JRFL Env/CEM21 cell fusion, luciferase; 1.1% of 360,000 active; inhibition, % at 12.3 µM;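 active = mean replicate inhibition score of at least 50 and every replicate individually at or above 50; inconclusive = only one of the two criteria met; inactive = mean below 50 and not all replicates reaching 50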;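 also: 0% = plate neutral controls and 100% = maraviroc near 300 nM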
DENV2 CPE: protects cells from dengue virus 2 cytopathic effect. 1.7% of 350,000 active. CPE inhibition, % at 9.99 µM. DENV2-infected cells, cytopathic effect rescue, plate reader; in the data active = CPE inhibition above about 20%, passing the limit was not always enough; inconclusive = no clear call, values can overlap the other calls; tested in BHK-21 cells;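 also: 0% = median of neutral control wells and 100% = median of positive control wells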
* = called active by the depositor; ? = inconclusive; nt = no result given; [ ] = remark or other dose. Sampled rows, rich in hits. Any-hit rate of the full collection: about 3.5%.

SMILES	PGC1a acetyl inh	FN deposit inh	Ecoli rRNA inh	PglD DTNB	HIV Env fusion	DENV2 CPE
COc1ccc(/C=C(/C#N)C(=O)NC2CCCCC2)cc1Br	-5	-15	nt	5	-40	nt
CC1(C)CC(=O)C2=C(C1)Nc1ccccc1NC2c1ccc(F)c(F)c1 (stereo not given)	-9	1	2	1	-23	23*
COc1cccc(NC(=O)N[C@@H]2C=C[C@@H](CC(=O)N3CCOCC3)O[C@@H]2CO)c1	nt	-10	1	nt	nt	1
CCn1c(COc2ccc(Cl)cc2)nnc1SCc1nc2ccccc2[nH]1	27	nt	nt	-6	114*	nt
Cc1cc(C(=O)Nc2cccc3c2O[C@H](CN(C)C(=O)Nc2c(C)noc2C)[C@H](C)CN([C@H](C)CO)C3=O)n(C)n1	nt	-7	1	-41	nt	4
CC(Nc1ccc(Cl)c(Cl)c1)C(=O)NN (stereo not given)	-3	3	-26*	-2	-1	-4
CC1(C)OC(=O)C2=C(CC(CCc3ccccc3)OC2CCc2ccccc2)O1 (stereo not given)	nt	1	10	nt	18	4
Cc1noc(C)c1NC(=O)N(C)C[C@H]1Oc2ccc(NS(=O)(=O)c3ccccc3)cc2CC(=O)N([C@@H](C)CO)C[C@@H]1C	8	-10	-3	2	12[16.7 µM]	-2
COc1ccc(NC(C)=O)cc1NC(=O)C1CCCN1C(=O)c1cccs1 (stereo not given)	nt	nt	3	nt	64*	-3
CN1C(=O)[C@H]2[C@@H](/C=C/c3ccccc3)N3C(=O)CN(CCO)C(=O)[C@@]3(Cc3ccccc3)[C@H]2C1=O	0	-7	nt	-9	8	9
COc1ccc(CNCCC(c2ccc(OC(C)C)cc2)C(C)C)cc1OC (stereo not given)	3	nt	nt	0	77*	nt
COc1ccc(NC(=O)N(C)C[C@@H]2Oc3ccc(NS(=O)(=O)c4ccc(OC)cc4)cc3C(=O)N([C@H](C)CO)C[C@H]2C)cc1	0	nt	-1	1	9[16.7 µM]	?
COc1cccc(CN2[C@H](CO)[C@H]3c4ccccc4N(C(=O)c4cccnc4)C[C@H]32)c1	-4	25	1	4	nt	-7
COc1ccccc1N1CCN(C(=O)c2cc(S(=O)(=O)N3CCCCC3)ccc2C)CC1	43	0	-9	1	11	34*
c1ccc(CN2CCC(Nc3nc(-c4cccnc4)nc4ccccc34)CC2)cc1	15	2	-33*	-6	-13	-3
Cc1nc(SCC(=O)Nc2c(C)nn(C)c2C)c2cnn(-c3ccccc3)c2n1	7	1	nt	-1	64*	nt
CNCC(C)COc1ccccc1OCc1ccccc1 (stereo not given)	nt	5	-2	nt	nt	64*
CCCCC[C@H]1CN(CCCC)C(=O)[C@@H]1CC(=O)NCc1ccc(OC)cc1	-8	-3	-36	-1	36	?
CO[C@H]1CN(C)C(=O)c2ccc(NS(=O)(=O)CC(F)(F)F)cc2OC[C@@H](C)NC[C@H]1C	4	1	1	0	28[16.7 µM]	13
Cc1ccc(S(=O)(=O)N(C)C[C@H]2OCCCC[C@H](C)Oc3ccc(NS(C)(=O)=O)cc3C(=O)N([C@H](C)CO)C[C@H]2C)cc1	-4	8	-9	-1	5[16.7 µM]	15
CCCC#Cc1ccc2c(c1)[C@@H]1[C@@H](CCN1S(=O)(=O)c1ccccc1)[C@@H](CO)N2C	1	-8	-2	0	nt	nt
Cc1ccc(SCCNC(=O)c2ccc(C)c(S(=O)(=O)Nc3cccc(C)c3)c2)cc1	-12	nt	nt	-2	nt	nt
COc1ccc(C)c2sc(NC(=O)CCS(=O)(=O)c3ccccc3)nc12	-2	-11	-31*	8	4	-6
C[C@@H]1CN([C@H](C)CO)C(=O)c2cc(NS(=O)(=O)c3ccc(Cl)cc3)ccc2O[C@H]1CN(C)C(=O)Nc1ccccc1	1	nt	-1	3	11[16.7 µM]	0
C=CC(=O)N1C/C(=C/c2ccc(Cl)cc2)C(=O)/C(=C\c2ccc(Cl)cc2)C1	nt	-4	-15	nt	102*	-11
SMILES	PGC1a acetyl inh	FN deposit inh	Ecoli rRNA inh	PglD DTNB	HIV Env fusion	DENV2 CPE
CCOC(=O)C1CCCN(Cc2ccc(-c3ccccc3)cc2)C1 (stereo not given)	nt	-6	-25*	7	6	3
Cc1cc(C)cc(N(CC(=O)NCc2ccco2)S(=O)(=O)c2c(C)noc2C)c1	5	-4	9	-7	4	41*
C[C@H](CO)N1C[C@H](C)[C@@H](CN(C)C(=O)NC2CCCC2)Oc2ncc(C#CC3CCCCC3)cc2C1=O	0	-15	3	6	6[16.7 µM]	17
CC(C)NC(=O)N1CCCCN2[C@@H](CO)[C@@H](c3ccc(C#CC4CC4)cc3)[C@@H]2C1	9	nt	7	5	nt	40*
Cc1cccc(NC(=S)NNC(=O)c2csc3c2CCC(C)C3)c1 (stereo not given)	-13	nt	-40*	-2	nt	-1
COc1ccc(N(C(=O)c2snc(C(N)=O)c2N)C(C(=O)NC2CCCC2)c2ccc3ncccc3c2)cc1 (stereo not given)	7	-2	7	12	-12	1
COc1cccc(Nc2nc(N)c([N+](=O)[O-])c(N3CCOCC3)n2)c1	-9	-3	-29*	1	36	0
CN(C)C(=O)c1ccc(-c2ccc([C@H]3[C@H](C#N)N(S(C)(=O)=O)[C@H]3CO)cc2)cc1	2	4	2	2	nt	0
O=C(N/N=C/c1ccco1)c1cc([N+](=O)[O-])cc([N+](=O)[O-])c1	nt	nt	12	nt	14	2
Cc1cc(C(F)(F)F)n(-c2nc(C(=O)NNS(=O)(=O)c3ccccc3[N+](=O)[O-])cs2)n1	110*	-4	-11	nt	-2	nt
COc1ccc(NC(=O)N2C[C@@H]3[C@H](c4ccccc42)[C@@H](CO)N3C(=O)C2CCCCC2)cc1	2	4	-4	-3	nt	6
CSCCC(NS(=O)(=O)c1cccs1)C(=O)NCc1ccccc1 (stereo not given)	nt	1	1	nt	13	36*
COc1cccc(C(=O)N(Cc2ccccc2)Cc2cc3cc4c(cc3[nH]c2=O)OCCO4)c1	-20	nt	nt	2	-22	nt
COc1ccccc1C(=O)NCC(c1ccco1)N1CCc2ccccc21 (stereo not given)	nt	-1	-40	-3	13	0
COc1ccc(S(=O)(=O)NC[C@H]2CC[C@H]3[C@H](CN3Cc3cc(F)ccc3F)O2)cc1	nt	nt	nt	nt	nt	17
CCCCNC(=O)Nc1nc2ccc(CC)cc2s1	nt	34*	7	nt	-9	11
C[C@H]1CCCCO[C@H](CN(C)C(=O)Nc2ccc(C(F)(F)F)cc2)[C@@H](C)CN([C@@H](C)CO)C(=O)c2cc(NS(=O)(=O)c3ccc(F)cc3)ccc2O1	-3	-17	2	0	78*[16.7 µM]	18
COc1ccc2nc(C(F)(F)Cl)c(C#N)c(N)c2c1	nt	14	-40*	nt	23	6

Screening data as filed in PubChem.
